Assay outcomes: PubChem BioAssay, several laboratories
CCR6 antag = blocks CCL20-driven beta-arrestin recruitment at human CCR6; P51684; CHO-K1 CCR6 PathHunter beta-arrestin, luminescence, CCL20-stimulated; inhibition, % at 20 µM; 340,000 tested, 0.49% active; AID 493098;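 active = compounds whose inhibition of the agonist-driven luminescence signal at 20 µM reaches about 50%, limit read from the data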;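 also: cells stimulated with CCL20 at 14 nM final; plate controls were DMSO with CCL20 for no effect and DMSO without agonist for full effect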
Target sequence (P51684 whole entry, looked up): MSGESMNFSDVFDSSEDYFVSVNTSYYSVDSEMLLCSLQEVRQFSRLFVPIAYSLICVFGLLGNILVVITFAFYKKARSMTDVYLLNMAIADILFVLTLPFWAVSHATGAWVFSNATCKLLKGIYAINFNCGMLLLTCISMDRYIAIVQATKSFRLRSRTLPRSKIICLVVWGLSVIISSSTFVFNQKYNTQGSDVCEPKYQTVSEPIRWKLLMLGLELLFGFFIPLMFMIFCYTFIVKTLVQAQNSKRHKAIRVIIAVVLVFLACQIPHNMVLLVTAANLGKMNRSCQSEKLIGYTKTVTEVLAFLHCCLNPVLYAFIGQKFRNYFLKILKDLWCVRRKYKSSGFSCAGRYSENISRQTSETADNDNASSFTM
APJ antagonist = APJ receptor antagonism | AID 2521 | CHO-K1 APJ beta-arrestin complementation, luminescence | P35414 | 330,000 tested, 0.32% active | inhibition, % at 20 µM;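 active = inhibition above about 40% at 20 µM, limit read from the data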;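 also: cells challenged with 10 nM apelin-13 agonist together with compound; plate controls were apelin-13 plus DMSO wells for no effect and DMSO wells lacking apelin-13 for full effect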
Beta2AR agonist = human beta-2 adrenergic receptor agonism by FAP; P07550; Am2.2-beta2AR cells, FAP receptor internalization, flow cytometry; response, % (no concentration beside the values); 340,000 tested, 0.43% active; AID 504454;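 active = response above a set limit, near 3 SD of response in nonfluorescent compounds, cut at about 42% in these data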
APJ agonist = activates the human apelin receptor APJ; P35414; 330,000 tested, 0.11% active; activation, % at 20 µM; CHO-K1 APJ PathHunter beta-arrestin, luminescence; 0% DMSO wells, 100% apelin;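 active = activation more than six SD over the plate average, tested at 20 µM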;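 also: 0% = DMSO alone and 100% = apelin-13 at 10 nM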
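Test system: CHO-K1 APJ beta-arrestin complementation cell line | Compound: Single test compound dose, 20 µM final, 1% DMSO | Incubation: Compound 90 min 25 °C, reagent 1 h | Measured by: beta-gal luminescence | Read-out basis: APJ–arrestin association signal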
CXCR6 inh = inhibitors of human CXCR6 receptor | O00574 | CHO-K1 PathHunter CXCR6 beta-arrestin, luminescence | inhibition, % at 20 µM | 360,000 tested, 0.36% active | AID 602244; in the data active = inhibition above about 34%, passing the limit was not always enough;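 also: antagonist mode with CXCL16 agonist at 10 nM final; 0% = 10 nM CXCL16 with DMSO and 100% = unstimulated wells without agonist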
EBI2 antag = antagonists of human EBI2 receptor; P32249; EBI2 beta-arrestin recruitment, luminescence, 7a,25-OHC stimulated; inhibition, % at 5 µM; 360,000 tested, 0.81% active; AID 651636; in the data active = inhibition above about 38%;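 also: enzyme fragment complementation signal reports receptor beta-arrestin coupling in cells; 0% = agonist plus DMSO wells and 100% = wells without agonist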
EBI2 antag conf = EBI2 (human) antagonism, single concentration confirmation; EBI2 beta-arrestin luminescence, 7a,25-OHC antagonism; shares compounds with EBI2 antag; inhibition, % at 5 µM; 2,400 tested, 29% active;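 active = inhibition of at least 50%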
EBI2 ag = EBI2 agonism counter-screen; shares compounds with EBI2 antag; EBI2-expressing cells, agonist mode, luminescence, 60 min; 0% vehicle, 100% 7α,25-dihydroxycholesterol control; activation, % at 5 µM; 2,400 tested, under 10 active;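 active = activation of at least 50%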
bGal cs = beta-galactosidase inhibition counter-screen. shares compounds with EBI2 antag. purified beta-galactosidase, luminescent Galacton Star, 15 min. inhibition, % at 5 µM. 2,400 tested, 1% active;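 active = replicate-average signal at least 3 plate SD below neutral wells, shown as high inhibition, flagging enzyme-inhibiting false positives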;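 also: 0% = DMSO wells with enzyme and 100% = wells lacking enzyme; higher means stronger loss of beta-gal luminescence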
Numbers without * were called inactive; . = no result given. In the library only some 1.8% were active in any assay of this set; here they are far more common.

SMILES	CCR6 antag	APJ antagonist	Beta2AR agonist	APJ agonist	CXCR6 inh	EBI2 antag	EBI2 antag conf	EBI2 ag	bGal cs
CCN1CCN(C(=O)c2cc3c(s2)-c2c(C)cccc2OC3)CC1	8	12	-2	-3	-1	91*	78*	1	7
O=C(CSc1ccc(Cl)cc1)N1CCN(c2ccc([N+](=O)[O-])cc2Cl)CC1	13	7	1	-6	-7	84*	37	-1	-11
COc1ccc(C(=O)COC(=O)c2sccc2C)cc1OC	8	0	-3	-3	8	-2	.	.	.
O=C(c1cccs1)N1C[C@@H](O)[C@H](n2cc(-c3ccc(F)cc3)nn2)C[C@@H]1c1ccccc1	.	.	.	.	1	6	.	.	.
Cc1ccc(-c2nnc3n2CCCCC3)cc1	-12	2	6	-2	-2	-3	.	.	.
CC1=CC(C)(C)NC(=S)N1c1cccc(Cl)c1	6	.	-1	.	5	3	.	.	.
Cc1[nH]c2ccc(C(=O)N3CCN(c4ccccn4)CC3)cc2c1C	13	11	2	3	2	41*	39	1	8
CNC(=S)N1N=C(c2ccc(C)cc2)CC1c1ccc(Cl)cc1 (centres undefined)	-2	13	-5	1	7	73*	62*	-1	-6
Cc1ccc(SCCNC(=O)CN(c2ccc3c(c2)OCO3)S(C)(=O)=O)cc1	-8	1	0	2	4	71*	58*	1	5
CCCC(=O)c1ccc(N2CCN(C(=O)c3ccc(Br)cc3)CC2)c(F)c1	-2	-20	-9	3	-4	71*	29	3	8
O=C(c1csc2ccccc12)N1CCN(c2ccc(Cl)c(Cl)c2)CC1	13	16	1	2	-4	38	.	.	.
Cn1cnnc1SCc1ccc(C(=O)N=Nc2c(O)n(Cc3ccc(Cl)cc3)c3ccccc23)cc1	16	8	7	1	18	33	.	.	.
CN(c1ccccc1)S(=O)(=O)c1cccc(NC(=O)c2ccc(Cl)c([N+](=O)[O-])c2)c1	6	7	19	7	-3	46*	65*	1	5
O=C(CSc1nnc(Cn2c(=O)sc3ccccc32)n1-c1ccccc1)N1CCOCC1	-3	-4	-6	-1	-2	4	.	.	.
C=C(C)COc1ccc(-c2nc(N)ncc2-c2ccc(OC)c(OC)c2)c(O)c1	9	12	-7	-3	10	35	.	.	.
Cc1ccc(C)c(S(=O)(=O)N2CCN(C(=O)Cc3ccccc3)CC2)c1	1	21	3	-8	9	-4	.	.	.
Cc1cc(N2C(=O)C(O)=C(C(=O)c3cc4ccccc4o3)C2c2cccc(Br)c2)no1 (centres undefined)	4	31	19	-3	5	11	.	.	.
CCNC(=O)NC(=O)C(C)OC(=O)c1oc2ccccc2c1CSC1CCCCC1 (centres undefined)	13	6	-3	-4	-3	44*	35	0	2
CCCNC(=O)Cc1c(C)oc2ccccc12	2	-21	1	-3	12	-3	.	.	.
CC1(C)Cc2nc3scc(NC(=O)c4ccccc4)c3cc2CO1	4	8	-7	4	-2	1	.	.	.
COC(=O)c1cccc(NC(=O)CN2CCc3ccccc3C2)c1	14	-19	-1	7	4	2	.	.	.
O=C(O)c1cccc(NC(=O)c2ccc3c(c2)C(=O)N(Cc2ccco2)C3=O)c1	12	6	6	-2	0	-6	.	.	.
CCOC(=O)CN(C(=O)CSc1nnc(CNc2ccc(F)cc2)o1)c1ccccc1	10	8	0	5	4	43*	24	2	2
COc1ccc(/C=C2/C(=O)ON=C2C)cc1Cl	-8	3	6	-1	-6	-6	.	.	.
COc1ccc(OC)c(C2=Nn3c(nnc3-c3cccc(OC(C)C)c3)SC2)c1	20	-8	3	-6	18	46*	35	1	-2
SMILES	CCR6 antag	APJ antagonist	Beta2AR agonist	APJ agonist	CXCR6 inh	EBI2 antag	EBI2 antag conf	EBI2 ag	bGal cs
COc1cc(/C(O)=C(\C#N)c2nc3ccccc3[nH]2)cc(OC)c1OC	8	4	0	0	-13	-1	.	.	.
O=C(c1ccco1)N1CCN(C(=O)c2cc3c(s2)-c2ccccc2OC3)CC1	19	21	-5	-1	2	70*	62*	1	-1
COc1ccc([C@H]2CC(=O)C[C@@H](CCn3cc(-c4ccccn4)nn3)O2)cc1	.	.	.	.	4	-6	.	.	.
Cc1cccc2c1-c1sc(C(=O)N3CCCCC3)cc1CO2	16	8	7	-3	-12	78*	71*	0	4
COCOCCn1cc(CN2CCS(=O)(=O)N(Cc3ccc(-c4ccccc4)cc3)C(C(C)C)C2=O)nn1 (centres undefined)	.	.	.	.	6	2	.	.	.
O=C1COc2ccc(-c3csc(=Nc4ccc(OC(F)F)cc4)n3CC3CCCO3)cc2N1 (centres undefined)	72*	26	5	-4	38	70*	55*	-2	-15
COc1ccc(S(=O)(=O)N(CC(=O)NCCSc2ccccn2)c2ccccc2)cc1	8	0	23	2	0	16	.	.	.
COc1ccc(C(=O)N2CCN(C(=O)c3cc(OC)c(OC)c(OC)c3)CC2)cc1	-4	-1	-6	-4	-11	1	.	.	.
C=C(C)COc1ccc(-c2nc(N)nc(C)c2-c2ccc(OC)cc2)c(O)c1	2	2	0	-3	7	44*	22	-1	-14
CC(NCC(O)COc1ccc2ccccc2c1)c1ccccc1 (centres undefined)	1	18	17	2	-10	46*	18	0	-6
COc1ccccc1N1CCN(C(=O)c2cc3cc(F)ccc3[nH]2)CC1	0	11	-2	-2	-6	87*	58*	2	4
CCOC(=O)C1(C)CCN1C(=O)c1cccc2ccccc12 (centres undefined)	.	.	.	.	-1	-16	.	.	.
CCOC(=O)C1CCN(C(=O)/C=C/c2ccc3c(c2)OCO3)CC1	2	7	4	-3	9	56*	33	-1	-9
O=C(CSc1ccc(Br)cc1)Nc1ccccc1N1CCOCC1	10	2	-13	-7	-3	43*	42	1	6
Cc1onc(-c2ccccc2)c1-c1nnc(CN2CCN(S(=O)(=O)c3ccccc3)CC2)o1	15	-15	4	-1	2	-9	.	.	.
